Screens as filed in PubChem BioAssay.
pPAFAH inh: pPAFAH (human) enzyme inhibition. Q13093. recombinant pPAFAH, FP-rhodamine probe fluorescence polarization. inhibition, % at 3.39 µM. hit rate 1.5% among 330,000;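 active = inhibition above the mean inhibition across the screen plus 3 SD, cut at about 25% in these data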;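 note: inhibitors block binding of the rhodamine activity-based probe so polarization drops; 0% = enzyme with DMSO and 100% = wells lacking pPAFAH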
PAFAH2 FP inh: inhibitors of human PAFAH2; Q99487; recombinant PAFAH2, FP-rhodamine activity probe, fluorescence polarization; inhibition, % at 3.39 µM; hit rate 0.99% among 340,000;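 active = inhibition above the mean over all tested compounds plus 3 SD, cut at about 30% in these data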;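 note: inhibitors block probe labeling of enzyme so polarization drops; 0% = enzyme with DMSO and 100% = wells lacking PAFAH2 protein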
PAFAH1B3 inh: inhibitors of human PAFAH1B3. Q15102. recombinant PAFAH1B3, FP-rhodamine probe, fluorescence polarization. AID 492972. inhibition, % at 3.39 µM. hit rate 0.28% among 340,000;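 active = inhibition above the screen-wide average of all tested compounds plus 3 SD, cut at about 25% in these data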;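 note: 0% = enzyme with DMSO only and 100% = wells lacking PAFAH1B3 protein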
Target sequence (Q15102 whole entry, looked up): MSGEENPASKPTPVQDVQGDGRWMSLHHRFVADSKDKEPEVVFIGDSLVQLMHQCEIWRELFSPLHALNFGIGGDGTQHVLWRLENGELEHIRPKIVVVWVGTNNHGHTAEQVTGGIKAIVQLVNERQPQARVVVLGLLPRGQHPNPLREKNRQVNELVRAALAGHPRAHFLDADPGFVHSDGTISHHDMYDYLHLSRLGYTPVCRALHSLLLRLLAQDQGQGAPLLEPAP
PAFAH1B2 FP inh: inhibitors of human PAFAH1B2 | recombinant PAFAH1B2, FP-rhodamine activity probe, fluorescence polarization | inhibition, % at 3.39 µM | hit rate 1.2% among 340,000;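 active = inhibition above the mean of all tested compounds plus 3 SD, cut at about 24% in these data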;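 note: 0% = enzyme with DMSO and 100% = wells lacking PAFAH1B2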
Target sequence (P68402 whole entry, looked up): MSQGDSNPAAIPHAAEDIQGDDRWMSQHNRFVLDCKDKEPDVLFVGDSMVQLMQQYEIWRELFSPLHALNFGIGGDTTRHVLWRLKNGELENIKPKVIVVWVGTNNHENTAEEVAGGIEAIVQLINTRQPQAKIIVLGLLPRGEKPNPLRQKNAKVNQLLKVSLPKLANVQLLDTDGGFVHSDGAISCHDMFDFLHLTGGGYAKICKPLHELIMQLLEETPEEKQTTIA
Apaf1 inhib: human Apaf-1 inhibition; AID 489030; reconstituted apoptosome caspase-3 activity, DEVD-Rh110 fluorescence; hit rate 0.71% among 330,000; inhibition, % at 20 µM; active = inhibition of at least 40% at 20 µM;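 note: plate controls were DMSO wells for no effect and DEVD-CHO caspase inhibitor wells for full effect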
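System – cell-free apoptosome with Apaf-1, procaspase-3 and caspase-9 · Buffer or medium – pH 7.5 Hepes buffer with CHAPS, BSA, DTT · Also added – cytochrome c with DEVD-Rh110 · Times – 30 min compound preincubation, 50 min activation, room temperature · Technique – Rh110 fluorescence intensity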
PREPL inhibitor: inhibitors of human prolyl oligopeptidase-like enzyme PREPL. Q4J6C6. hit rate 0.68% among 320,000. inhibition, % at 5.96 µM. recombinant PREPL, fluorescence polarization activity-based probe; in the data active = inhibition above about 43%;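 note: 0% = enzyme with DMSO and 100% = wells lacking enzyme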
* hit, by the source's call; · = no result shown. This is a sample that favours compounds with a hit; in the whole collection about 3.5% have one here.

SMILES	pPAFAH inh	PAFAH2 FP inh	PAFAH1B3 inh	PAFAH1B2 FP inh	Apaf1 inhib	PREPL inhibitor
CCOc1ccc(C(CC(=O)O)NC(=O)C(Sc2ccccc2)c2ccccc2)cc1 (centres undefined)	3.4	·	·	·	-1.0	-13.1
CC(NC(=O)/C=C/c1cnc2ccccc2n1)C12CC3CC(CC(C3)C1)C2 (centres undefined)	4.6	11.8	7.8	24.4*	24.6	0.2
Nc1nnc(CC(=O)N/N=C/c2ccc(-c3ccccc3)o2)s1	3.1	12.3	3.7	2.1	-2.8	8.1
O=C(O)c1ccccc1C(=O)Nc1ccc(S(=O)(=O)Nc2ccc(F)cc2)cc1	21.1	-0.5	-3.9	5.4	0.9	-16.8
O=C(COC(=O)/C=C/c1cccc(Br)c1)NC1CCCCCC1	4.3	23.9	-14.2	-6.3	-3.6	16.6
Cc1ccc(C(=O)N2CCCC2)cc1S(=O)(=O)Nc1ccccc1	30.4*	8.1	3.6	0.4	6.2	5.6
Cc1cc(OCC(=O)OCC(=O)NCc2cccs2)ccc1Cl	22.1	1.2	6.9	9.2	1.3	30.4
Cc1ccc(C)c(S(=O)(=O)N2CCN(C(=O)c3ccccn3)CC2)c1	2.4	4.8	11.9	-2.3	-6.3	-0.8
Cc1ccc(S(=O)(=O)C2(C(=O)NCCc3ccccc3)CC2)cc1	-1.5	11.8	12.6	8.6	6.1	-12.1
CCn1cc(CN2CCc3c([nH]c4ccccc34)C2c2cccc(OC)c2)c(C)n1 (centres undefined)	4.2	·	·	·	4.9	-10.0
COc1ccc(C(=O)O)cc1S(=O)(=O)Nc1ccc(Oc2ccccc2)cc1	27.4*	-0.2	5.7	7.6	-0.9	4.8
Cc1nn(-c2ccc(C(=O)NCC(c3ccco3)N3CCCC3)cc2)c(C)c1Cl (centres undefined)	-0.1	-2.3	0.3	-3.8	7.5	0.1
Cc1cccc(C(=O)O/N=C/c2ccc(Br)cc2)c1	18.1	72.8*	-0.1	37.4*	14.9	20.2
CC(C)NC(=S)N/N=C1\CCCCC1C1CCCCC1 (centres undefined)	8.2	5.3	6.7	28.7*	27.4	-13.5
N#Cc1c(NC(=O)Cn2c(=O)oc3ccccc32)oc(-c2ccccc2)c1-c1ccccc1	22.3	15.1	-8.2	40.2*	12.1	3.6
O=C(Cn1cnc2scc(-c3ccccc3)c2c1=O)NCc1ccco1	24.8*	-0.9	-0.5	-2.0	-1.7	-0.6
COc1cccc2c1C1COC3C4CC(C(=O)O)C(C(C2)N13)N4C (centres undefined)	·	4.3	7.6	3.1	·	·
N#CC1=C2N=C(N)c3c(sc4c3CCCCC4)N2C2=C(C(=O)CCC2)C1c1ccccc1 (centres undefined)	30.1*	12.0	11.6	7.3	18.0	22.8
C#CCOCCOCCOCCNc1nc(N2CCN(C(=O)CCCCCCCCCCNC(=O)[C@@H](CCSC)n3cc(CCO)nn3)CC2)nc(N2CCN(C(=O)CCCCCCCCCCNC(=O)[C@H](CCCN=C(N)N)n3cc(C[C@@H](C)CC)nn3)CC2)n1	-7.1	-14.2	-1.5	-6.1	62.0*	37.5
N#Cc1cc2c(nc1SCC(O)CS(=O)(=O)Cc1ccc(Cl)cc1)CCCC2 (centres undefined)	14.1	9.8	-1.9	29.6*	18.7	-101.0
COc1ccc(C(CNC(=O)c2ccc(-c3cccc(C(F)(F)F)c3)o2)N2CCOCC2)cc1 (centres undefined)	3.7	-55.4	2.6	-4.1	36.2	34.3
O=C1NC(Cc2ccccc2)c2nc3ccc(F)cc3c(=O)n2-c2cc(Cl)ccc21 (centres undefined)	3.5	·	·	·	18.2	14.4
COc1ccc(N(CC(=O)NCCSc2ccc(C)cc2)S(=O)(=O)c2ccccc2)c(OC)c1	7.5	-17.7	5.8	26.6*	32.4	-20.8
O=C(O)c1ccc(NC(=S)NC(=O)c2cccc(COc3ccccc3)c2)cc1	0.5	-9.0	-11.9	-0.7	12.2	-21.3
O=C(CSc1c2c(nc3ccc(Cl)cc13)CCCC2)NCCCN1CCOCC1	-2.1	4.4	-7.0	2.5	-4.0	6.7
SMILES	pPAFAH inh	PAFAH2 FP inh	PAFAH1B3 inh	PAFAH1B2 FP inh	Apaf1 inhib	PREPL inhibitor
O=C(O)c1cc(NS(=O)(=O)c2cccs2)cc(NS(=O)(=O)c2cccs2)c1	3.3	10.7	2.8	25.5*	-9.8	2.6
CCCCCOC(=O)c1ccc(OC(=O)c2cncc(Br)c2)cc1	7.0	8.2	3.5	6.3	-10.3	3.7
COc1ccc(N2CCN(C(=O)CCNS(=O)(=O)c3ccccc3)CC2)cc1	2.7	3.7	-3.2	-0.4	1.2	4.3
COc1ccc(Br)cc1/C=C(\C(=O)O)c1ccc(S(=O)(=O)N2CCCCC2)s1	-1.4	8.4	-5.6	-15.7	4.3	12.4
Cc1ccc(OCCNC(=O)CCc2nc3sc4c(c3c(=O)[nH]2)CCCC4)cc1	18.5	-0.5	6.0	27.4*	-1.0	-5.4
Cc1oc(C)c2c(=O)ccc3c(c12)OC(N)=C(C#N)C3c1ccccc1Cl (centres undefined)	25.1*	3.7	-0.8	-9.6	8.1	26.5
O=S(=O)(Nc1ccccc1)c1ccc(NS(=O)(=O)c2c(F)cccc2F)cc1	27.5*	0.6	6.1	14.7	3.3	5.8
CCc1nc(SCC(=O)N2CC(=O)Nc3ccccc32)c2c(C)c(C)sc2n1	-3.2	4.1	11.5	-6.9	13.5	3.1
COc1cc(C(=O)NCCC(=O)NC2CCC(C)CC2)cc(OC)c1OC (centres undefined)	-2.7	-0.1	7.6	4.0	-11.1	0.3
Cc1ccc(CN=C2NC(=O)C(CC(=O)NCCc3ccccc3)S2)cc1 (centres undefined)	10.7	-0.3	-0.9	42.4*	-20.5	-5.1
O=C(NCCC1=CCCCC1)c1ccc(Cl)c(S(=O)(=O)Nc2ccccc2)c1	16.0	11.2	-8.3	27.9*	6.2	-7.4
CN(Cc1ccccc1)C(=O)COC(=O)COc1ccc(C#N)cc1	32.6*	1.9	3.5	-2.6	-7.3	5.8
O=C(c1ccc(F)cc1)N(C(=O)c1ccc(F)cc1)c1ncccn1	4.8	-2.6	9.5	7.4	-8.7	-10.1
Cc1ccc(S(=O)(=O)NN2C(=O)/C(=C/c3cccn3C)SC2=S)cc1	60.9*	·	·	·	·	1.5
O=C(NCCCO)Nc1ccc2nc(-c3ccco3)c(-c3ccco3)nc2c1	61.5*	·	·	·	57.4*	27.6
Cc1c(CC(=O)NCC(=O)O)c(=O)oc2cc3c(cc12)CCC(C)(C)O3	0.2	-0.6	2.3	2.3	0.5	-18.9
Cc1ccc(NC(=O)C(C)SCc2nc3sc4c(c3c(=O)[nH]2)CCCC4)nc1 (centres undefined)	17.0	-2.5	-0.1	29.2*	9.0	13.7
Cc1no[n+]([O-])c1COc1cccc(/C=C2\N=C(c3ccccc3)OC2=O)c1	-1.8	4.5	6.9	6.8	3.9	5.3
Cc1cccc(C)c1NC(=S)NCCSc1ccc(Cl)cc1	1.2	10.5	-4.7	25.2*	-1.3	0.6
